Active and inactive are the calls of the source.
Legend:
[1] = test system: Rattus norvegicus; assay: Toxicity in Sprague-Dawley rat assessed as total distance traveled at 30 mg/kg, po after 1 hr by open-field locomotor activity test; assay type: organism-based; design: dose 30 mg/kg, route oral; conditions: in vivo
How it was run: (§1)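 Male Sprague-Dawley rats received a single oral gavage dose of 30 mg/kg (free base weight) in 0.5% methocel–Tween-80 (99:1) or vehicle alone. Behaviour was assessed 1 h postdose, as time on the rotorod in seconds for the rotorod test and total distance travelled in cm for open-field locomotor activity. Values are mean ± SEM, n = 8 per group.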

[2] = test system: Rattus norvegicus; assay: Ex vivo receptor occupancy of CRF1 receptor in Sprague-Dawley rat brain at 0.3 mg/kg, po by [125I]sauvagine binding and autoradiography relative to control; assay type: functional
How it was run: (§2)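 Sprague-Dawley rats dosed po at 0.3, 1, 3, 10, 30 mg/kg in the defensive-withdrawal vehicle and protocol; brains removed, sectioned, frozen at -80 °C, then ex vivo binding gave occupancy relative to vehicle-treated rats; mean ± SEM.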

[3] = test system: Rattus norvegicus; assay: Ex vivo receptor occupancy of CRF1 receptor in po dosed Sprague-Dawley rat brain by [125I]sauvagine binding and autoradiography relative to control; assay type: functional; conditions: read-out: MED; how it was run: as §2
[4] = Oral bioavailability in male Sprague-Dawley CD rat at 5 mg/kg relative to 1 mg/kg, iv dose; assay type: ADME, organism-based; conditions: in vivo
How it was run: (§3)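 Sprague-Dawley CD rats: 1 mg/kg iv bolus in 20% ethanol/saline (apparent pH 3.4) to 3 males and 3 females; 5 mg/kg po in 0.5% methylcellulose with 1% Tween-80 to 3 males. Jugular blood into EDTA, predose to 32 h. Free base quantified by LC/MS after solid-phase extraction (range 5-5000 nM); noncompartmental analysis; F relative to iv.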

[5] = test system: Rattus norvegicus; assay: Ex vivo receptor occupancy of CRF1 receptor in Sprague-Dawley rat brain at 1 mg/kg, po by [125I]sauvagine binding and autoradiography relative to control; assay type: functional; how it was run: as §2
[6] = test system: Rattus norvegicus; assay: Ex vivo receptor occupancy of CRF1 receptor in Sprague-Dawley rat brain at 3 mg/kg, po by [125I]sauvagine binding and autoradiography relative to control; assay type: functional; how it was run: as §2
[7] = test system: Rattus norvegicus; assay: Ex vivo receptor occupancy of CRF1 receptor in Sprague-Dawley rat brain at 10 mg/kg, po by [125I]sauvagine binding and autoradiography relative to control; assay type: functional; how it was run: as §2
[8] = Clearance in male Sprague-Dawley CD rat at 1 mg/kg, iv; assay type: ADME, organism-based; design: dose 1 mg/kg, route intravenous; conditions: in vivo; how it was run: as §3
[9] = test system: Rattus norvegicus; assay: Anxiolytic-like activity in Sprague-Dawley rat assessed as decrease in latency to exit dark chamber at 10 mg/kg, po measured after 1 hr by defensive withdrawal test relative to control; assay type: functional; design: scale not given: the % may be the effect or the level left
How it was run: (§4)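 Male Sprague-Dawley rats (180-300 g), individually housed; open field with cylindrical dark chamber; oral dosing in 0.25% Methocel 1 h before a 15 min session scored blind via video; latency to place all four paws in open field recorded, maximum 900 s; test doses 1.0, 3.0, 10, 30 mg/kg; positive control at 10 mg/kg; n = 12/dose; Kruskal-Wallis then Mann-Whitney U.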

[10] = Clearance in female Sprague-Dawley CD rat at 1 mg/kg, iv; assay type: ADME, organism-based; design: dose 1 mg/kg, route intravenous; conditions: in vivo; how it was run: as §3
[11] = test system: Rattus norvegicus; assay: Anxiolytic-like activity in Sprague-Dawley rat assessed as increase in time spent in open arms at 30 mg/kg, po measured after 1 hr by elevated plus maze test; assay type: functional, organism-based; design: dose 30 mg/kg
How it was run: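 Group-housed male Sprague-Dawley rats (180-300 g) dosed po in 0.25% Methocel 1 h before elevated plus maze; arm entry defined as all four paws in arm; percent time in open arms scored; test doses 1.0, 3.0, 10, 30 mg/kg; positive control at 18 mg/kg; n = 13-15/dose; mean ± SEM, ANOVA then Fisher's LSD.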

[12] = Elimination half life in male Sprague-Dawley CD rat at 1 mg/kg, iv; assay type: ADME, organism-based; design: dose 1 mg/kg, route intravenous; conditions: in vivo, read-out: beta t1/2 (converted); how it was run: as §3
[13] = test system: Rattus norvegicus; assay: Hepatic blood flow in iv dosed male Sprague-Dawley CD rat; assay type: ADME, organism-based, Liver; conditions: in vivo
[14] = test system: Rattus norvegicus; assay: Ex vivo receptor occupancy of CRF1 receptor in Sprague-Dawley rat brain at 30 mg/kg, po by [125I]sauvagine binding and autoradiography relative to control; assay type: functional; how it was run: as §2
[15] = Volume of distribution at steady state in female Sprague-Dawley CD rat at 1 mg/kg, iv; assay type: ADME, organism-based; design: dose 1 mg/kg, route intravenous; conditions: in vivo, read-out: Vdss
How it was run: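 Female Sprague-Dawley CD rats (n = 3) given a single 1 mg/kg iv bolus (free base) in 20% ethanol/physiological saline (apparent pH 3.4). Jugular vein blood taken into EDTA from predose to 32 h. Plasma assayed by solid-phase extraction and LC/MS with an internal standard (range 5–5000 nM). Noncompartmental analysis; mean ± SD.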

[16] = Tmax in male Sprague-Dawley CD rat at 5 mg/kg, po; assay type: ADME, organism-based; design: dose 5 mg/kg, route oral; conditions: in vivo; how it was run: as §3
[17] = test system: Rattus norvegicus; assay: Hepatic blood flow in iv dosed female Sprague-Dawley CD rat; assay type: ADME, organism-based, Liver; conditions: in vivo
[18] = Elimination half life in female Sprague-Dawley CD rat at 1 mg/kg, iv; assay type: ADME, organism-based; design: dose 1 mg/kg, route intravenous; conditions: in vivo, read-out: beta t1/2 (converted); how it was run: as §3
[19] = test system: Rattus norvegicus; assay: Toxicity in Sprague-Dawley rat assessed as time spent on rotarod at 30 mg/kg, po after 1 hr by rotarod test; assay type: organism-based; design: dose 30 mg/kg, route oral; conditions: in vivo; how it was run: as §1
[20] = test system: Rattus norvegicus; assay: Anxiolytic-like activity in Sprague-Dawley rat assessed as decrease in latency to exit dark chamber at 30 mg/kg, po measured after 1 hr by defensive withdrawal test relative to control; assay type: functional; design: scale not given: the % may be the effect or the level left; how it was run: as §4
[21] = test system: Rattus norvegicus; assay: Anxiolytic-like activity in Sprague-Dawley rat assessed as decrease in latency to exit dark chamber at 3 mg/kg, po measured after 1 hr by defensive withdrawal test relative to control; assay type: functional; design: scale not given: the % may be the effect or the level left; how it was run: as §4
[22] = Elimination half life in Beagle dog at 1 mg/kg, iv; assay type: ADME, organism-based, Canis lupus familiaris; design: dose 1 mg/kg, route intravenous; conditions: in vivo, read-out: beta t1/2 (converted)
How it was run: (§5)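 Male beagle dogs (8.0-11.0 kg) dosed iv or po (5 mg/kg oral suspension in 0.5% methylcellulose with 1% Tween-80); plasma sampled 0.25-24 h; liquid-liquid extraction with hexane/ether, LC/MS/MS, quantitation limit 1 ng/mL (2.42 nM); noncompartmental parameters as free base.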

[23] = Clearance in Beagle dog at 1 mg/kg, iv; assay type: ADME, organism-based, Canis lupus familiaris; design: dose 1 mg/kg, route intravenous; conditions: in vivo; how it was run: as §5
[24] = Cmax in Beagle dog at 20 mg/kg, po; assay type: ADME, organism-based, Canis lupus familiaris; design: dose 20 mg/kg, route oral; conditions: in vivo
[25] = Oral bioavailability in Beagle dog at 20 mg/kg; assay type: ADME, organism-based, Canis lupus familiaris; conditions: in vivo
[26] = Tmax in Beagle dog at 20 mg/kg, po; assay type: ADME, organism-based, Canis lupus familiaris; design: dose 20 mg/kg, route oral; conditions: in vivo

For `COCCN(CCOC)c1nc(C)nc2c(-c3ccc(OC)cc3C)c(C)nn12`, the Activity [1] was 4986 cm, the Activity [2] was 12% and the minimal effective dose [3] was 3 mg/kg. It also gave a bioavailability [4] of 51%, an Activity [5] of 17% and an Activity [6] of 48%. For the same compound, the Activity [7] was 60%, the clearance [8] was 1.2 L/h/kg and the Activity [9] was 73%. For the same compound, the clearance [10] was 0.87 L/h/kg, the Activity [11] was “Active” and the half-life [12] was 9.7 h. For the same compound, the QH [13] was 3.3 L/h/kg, the Activity [14] was 82% and the Vd [15] was 12.2 L/kg. For the same compound, the Tmax [16] was 0.5 h, the QH [17] was 3.3 L/h/kg and the half-life [18] was 11.9 h. The Time [19] was 158 s, the Activity [20] was 59% and the Activity [21] was 62%.
Compound `CC[C@@H](C)Nc1nc(C)nc2c(-c3c(C)cc(OC)cc3OC)c(C)nn12` has a half-life [22] of 33.3 h, a clearance [23] of 0.6 L/h/kg and a Cmax [24] of 1.94 µM. It also gave a bioavailability [25] of 4.7% and a Tmax [26] of 4 h.

Reference: ChEMBL document CHEMBL1138477, “8-(4-Methoxyphenyl)pyrazolo[1,5-a]-1,3,5-triazines: selective and centrally active corticotropin-releasing factor receptor-1 (CRF1) antagonists” (J Med Chem, 2009)
